Consider 18 compounds from ChEMBL document CHEMBL3351828, “Design and optimization of highly-selective fungal CYP51 inhibitors” (Bioorg Med Chem Lett, 2014).

pIC50, pKd: −log10 of the molar value. ≈ marks a conversion by molar mass, not a printed value.

In series [1] the target is Cytochrome P450 3A4 (Homo sapiens, UniProt P08684). In words: Inhibition of CYP3A4 in human hepatocytes using testosterone as substrate by HPLC/MS/MS method. The series is classed as ADME, cell-based, Hepatocyte.
Series [2] concerns Candida albicans. In words: Antifungal activity against Candida albicans by broth macrodilution method. The class given is functional. The procedure, abridged:
(§1)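 MIC against standard ATCC isolates determined under CLSI guidelines, M27-A3 for yeasts. […] Units μg/mL.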

The subject of series [3] is Candida albicans. In words: Antifungal activity against Candida albicans R303 infected in CD-1 mouse assessed as reduction of kidney fungal burden at 10 mg/kg, po administered 2 hrs post infection on day 1 measured on day 2 relative to vehicle-treated control. The class given is functional. An outline of the steps:
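Female CD-1 mice (7 weeks, 18-25 g) made neutropenic with IP cyclophosphamide 150 mg/kg at 4 and 1 days before tail-vein inoculation with C. albicans R303. Single oral dose 2 h post-infection on day 1. Kidneys harvested day 2, homogenized in PBS, serially diluted and plated on SDA for CFU/kidney. Read-out: percent reduction in kidney fungal burden versus vehicle-treated controls.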

Series [4] in a line: Selectivity index, ratio of IC50 for human hepatocytes CYP3A4 to MIC for Trichophyton rubrum. On the set-up: species or system Hepatocyte. The procedure, abridged: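 CYP3A4 IC50 measured in pooled human hepatocyte microsomes with 150 μM testosterone as substrate, a concentration equal to the Km determined in the same lab. […] Selectivity index calculated as CYP3A4 IC50 (μM) divided by T. rubrum MIC (μg/mL).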

Series [5] has as its system Trichophyton rubrum. In words: Antifungal activity against Trichophyton rubrum by broth macrodilution method. The class given is functional. An outline of the steps:
as §1

For series [6], the system named is Candida albicans. In words: Antifungal activity against Candida albicans R303 infected in CD-1 mouse assessed as reduction of kidney fungal burden at 50 mg/kg, po administered 2 hrs post infection on day 1 measured on day 2 relative to vehicle-treated control. The class given is functional. The procedure, abridged:
(§2)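 Female CD-1 mice (7 weeks, 18-25 g) made neutropenic with IP cyclophosphamide (150 mg/kg) on days 4 and 1 before tail-vein inoculation with C. albicans R303. Single oral dose given 2 h after infection on day 1. Kidneys harvested day 2 and homogenized in PBS. CFU/kidney counted on SDA plates from serial dilutions. Percent reduction taken versus vehicle-treated controls. Fluconazole used as positive control.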

Series [7] deals with Candida albicans. In words: Antifungal activity against Candida albicans R303 infected in CD-1 mouse assessed as reduction of kidney fungal burden at 20 mg/kg, po administered 2 hrs post infection on day 1 measured on day 2 relative to vehicle-treated control. The series is classed as functional. The procedure, abridged:
as §2

Series [8] deals with Cytochrome P450 2C9 (Homo sapiens, UniProt P11712). In words: Inhibition of CYP2C9 (unknown origin). The class given is ADME.
In series [9] the target is Lanosterol 14-alpha demethylase (Candida albicans (strain SC5314 / ATCC MYA-2876) (Yeast), UniProt P10613). In words: Binding affinity to Candida albicans CYP51.
The nature of series [10]: Half life in po dosed human. The series is classed as ADME, organism-based. The following applies: in vivo.
Series [11] is described as follows: Selectivity for yeast CYP51 over human CYP51.
The target in series [12] is Cytochrome P450 2C19 (Homo sapiens, UniProt P33261). In words: Inhibition of CYP2C19 (unknown origin). The class given is ADME.
Series [13] deals with Trichophyton mentagrophytes. In words: Antifungal activity against Trichophyton mentagrophytes infected in guinea pig dermatophytosis model assessed as mycological efficacy at 10 mg/kg, po administered for 9 days. The class given is functional.
Series [14] can be described thus: Metabolic stability in human liver microsomes after 2 hrs. The class given is ADME. To be noted: read-out: Stability. (Liver microsomes are vesicles of endoplasmic reticulum, rich in cytochrome P450 enzymes.)
The subject of series [15] is Candida albicans. In words: Antifungal activity against Candida albicans infected in mouse candidiasis model assessed as reduction of kidney fungal burden at 10 mg/kg, po. On the set-up: scale not given: the % may be the effect or the level left. The class given is functional.

Chain of Cytochrome P450 3A4 (P08684 whole entry): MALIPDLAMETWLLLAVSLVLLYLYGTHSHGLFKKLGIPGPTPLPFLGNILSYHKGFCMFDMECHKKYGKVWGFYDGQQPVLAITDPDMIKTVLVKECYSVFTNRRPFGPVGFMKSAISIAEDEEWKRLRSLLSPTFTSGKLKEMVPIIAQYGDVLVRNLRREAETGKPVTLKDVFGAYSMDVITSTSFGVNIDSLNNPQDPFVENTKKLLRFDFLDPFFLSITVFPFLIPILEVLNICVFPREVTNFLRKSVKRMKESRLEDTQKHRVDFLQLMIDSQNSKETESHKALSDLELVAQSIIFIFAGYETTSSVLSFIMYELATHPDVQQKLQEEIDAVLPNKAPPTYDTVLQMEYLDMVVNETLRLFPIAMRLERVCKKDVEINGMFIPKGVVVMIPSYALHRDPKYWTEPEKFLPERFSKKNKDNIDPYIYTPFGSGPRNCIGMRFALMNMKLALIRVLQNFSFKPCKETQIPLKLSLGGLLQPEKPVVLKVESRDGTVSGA
Chain of Lanosterol 14-alpha demethylase (P10613 whole entry): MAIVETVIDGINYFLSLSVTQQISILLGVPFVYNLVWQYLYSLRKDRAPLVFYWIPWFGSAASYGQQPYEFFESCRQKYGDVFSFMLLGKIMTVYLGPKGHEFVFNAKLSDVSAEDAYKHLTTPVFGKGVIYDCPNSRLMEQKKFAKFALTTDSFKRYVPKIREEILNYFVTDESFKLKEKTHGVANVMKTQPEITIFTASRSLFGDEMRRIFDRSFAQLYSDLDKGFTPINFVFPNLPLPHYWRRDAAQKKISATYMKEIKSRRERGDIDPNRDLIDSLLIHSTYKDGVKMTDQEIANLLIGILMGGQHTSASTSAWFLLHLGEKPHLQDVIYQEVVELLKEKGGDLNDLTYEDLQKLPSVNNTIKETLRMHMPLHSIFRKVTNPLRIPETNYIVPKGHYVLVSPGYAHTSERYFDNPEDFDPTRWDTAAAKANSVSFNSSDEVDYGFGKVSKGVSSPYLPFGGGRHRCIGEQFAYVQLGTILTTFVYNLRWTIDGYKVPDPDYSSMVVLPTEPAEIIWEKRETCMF
Chain of Cytochrome P450 2C19 (P33261 whole entry): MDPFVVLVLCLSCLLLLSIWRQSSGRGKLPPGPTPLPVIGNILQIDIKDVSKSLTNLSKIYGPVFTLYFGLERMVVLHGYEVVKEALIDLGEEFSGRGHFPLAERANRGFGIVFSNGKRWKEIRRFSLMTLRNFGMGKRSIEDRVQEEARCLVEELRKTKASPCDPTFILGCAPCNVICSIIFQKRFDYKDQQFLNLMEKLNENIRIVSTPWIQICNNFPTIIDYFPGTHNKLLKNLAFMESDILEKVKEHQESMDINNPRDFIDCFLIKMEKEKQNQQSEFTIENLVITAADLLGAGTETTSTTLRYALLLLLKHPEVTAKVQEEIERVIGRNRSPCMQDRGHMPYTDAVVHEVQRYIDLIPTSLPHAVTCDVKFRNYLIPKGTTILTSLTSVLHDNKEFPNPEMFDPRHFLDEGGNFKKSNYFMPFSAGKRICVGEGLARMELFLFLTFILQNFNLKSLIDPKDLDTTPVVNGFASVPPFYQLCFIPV
Chain of Cytochrome P450 2C9 (P11712 whole entry): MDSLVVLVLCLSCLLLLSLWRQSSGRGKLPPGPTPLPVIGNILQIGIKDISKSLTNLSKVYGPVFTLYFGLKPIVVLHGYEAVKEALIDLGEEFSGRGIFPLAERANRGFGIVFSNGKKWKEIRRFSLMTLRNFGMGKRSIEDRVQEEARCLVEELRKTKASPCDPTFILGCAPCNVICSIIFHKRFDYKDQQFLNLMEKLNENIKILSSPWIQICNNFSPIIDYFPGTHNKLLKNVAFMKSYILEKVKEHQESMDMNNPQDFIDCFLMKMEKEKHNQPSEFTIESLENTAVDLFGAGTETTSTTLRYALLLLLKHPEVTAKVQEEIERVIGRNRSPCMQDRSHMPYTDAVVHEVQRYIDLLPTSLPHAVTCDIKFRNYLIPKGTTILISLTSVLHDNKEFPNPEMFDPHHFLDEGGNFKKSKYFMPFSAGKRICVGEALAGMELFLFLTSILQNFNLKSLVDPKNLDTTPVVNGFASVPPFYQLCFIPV

`C[C@@H](c1ncncc1F)[C@](O)(Cn1cnnn1)c1ccc(F)cc1F`: in series [1], the pIC50 (in general, −log10 of the IC50, conventionally taken in molar units) was 4.49. Further, the MIC50 (usually an inhibitory concentration at the 50% level, which refers to growth in some studies and to a panel of isolates in others) in series [2] came to 1 µg/mL (≈ 2.85 µM).
The matching figures for `C[C@@H](c1ncncc1F)[C@](O)(Cn1cnnc1)c1ccc(F)cc1F`: 4.29 and more than 16 µg/mL.
Regarding `OC(Cn1cncn1)(Cn1cncn1)c1ccc(F)cc1F` [FLUCONAZOLE], in [3], the Efficacy came out at 99%.
Turning to `OC(Cn1cnnn1)(c1ccc(F)cc1F)C(F)(F)c1ccc(-c2ccc(F)cc2)cn1` (stereo not given), the Efficacy in series [3] came out at 99%. In addition, the MIC50 in series [2] was determined as 0.016 µg/mL (≈ 0.0358 µM).
As for `O[C@@](Cn1cnnn1)(c1ccc(F)cc1F)C(F)(F)c1ccc(-c2ccc(Cl)cc2)cn1`, the “Selectivity Index” value in series [4] was found to be 9000. Moreover, the pIC50 in [1] was 4.44. For the same compound, the MIC50 in series [2] is not above 0.001 µg/mL; in series [5], 0.004 µg/mL (≈ 0.00862 µM).
The matching figures for `O[C@@](Cn1cnnn1)(c1ccc(F)cc1F)C(F)(F)c1ccc(-c2ccc(C(F)(F)F)cc2)cn1`: 27000, 4.27, not above 0.001 µg/mL and 0.002 µg/mL (≈ 0.00402 µM).
Turning to `OC(Cn1cnnn1)(c1ccc(F)cc1F)C(F)(F)c1ccc(OCC(F)(F)F)cn1` (stereo not given), in series [1], the pIC50 was 4.14. Further, the Efficacy in [6] was 81%. The compound further had an MIC50 in [2] of 0.06 µg/mL (≈ 0.133 µM).
For `O[C@@](Cn1cnnn1)(c1ccc(F)cc1F)C(F)(F)c1ccc(Cl)cn1`, in that order: 4.13, 100% and 0.25 µg/mL (≈ 0.645 µM).
The matching figures for `OC(Cn1cnnn1)(c1ccc(F)cc1F)C(F)(F)c1ccccn1` (stereo not given): 3.87, 98% and 0.25 µg/mL (≈ 0.708 µM).
Compound `OC(Cn1cnnn1)(c1ccc(F)cc1F)C(F)(F)c1ccc(-c2ccc(C(F)(F)F)cc2)cn1` (stereo not given) gave a negative-log IC50 (pIC50) in series [1] of less than 4.22. In addition, the Efficacy in series [7] is recorded as 94%. Besides, the MIC50 in series [2] is not above 0.016 µg/mL.
Turning to `C[C@@H](c1ncncc1F)[C@](O)(Cn1cncn1)c1ccc(F)cc1F` [VORICONAZOLE], in series [2], the MIC50 was determined as 0.06 µg/mL (≈ 0.172 µM).
As to `C[C@@H](c1ncncc1F)[C@](O)(Cn1ccnc1)c1ccc(F)cc1F`, the pIC50 in series [1] was 6.10. In series [2], this compound displayed an MIC50 of 0.5 µg/mL (≈ 1.44 µM).
`CCC(C)n1ncn(-c2ccc(N3CCN(c4ccc(OCC5COC(Cn6cncn6)(c6ccc(Cl)cc6Cl)O5)cc4)CC3)cc2)c1=O` (stereo not given) [ITRACONAZOLE]: the MIC50 in series [2] was 0.016 µg/mL (≈ 0.0227 µM); in [5], 0.062 µg/mL (≈ 0.0879 µM).
In [1], `N#Cc1ccc(-c2ccc(C(F)(F)C(O)(Cn3cnnn3)c3ccc(F)cc3F)nc2)cc1` (stereo not given) showed a negative logarithm of the IC50 (pIC50) of 4.80. Further, in series [6], the Efficacy was found to be 100%. The compound further showed an MIC50 in series [2] not above 0.016 µg/mL.
With `O[C@@](Cn1cnnn1)(c1ccc(F)cc1F)C(F)(F)c1ccc(-c2ccc(OCC(F)(F)F)cc2)cn1` [OTESECONAZOLE], in [4], the “Selectivity Index” value was more than 65000. Moreover, the pIC50 in series [1] was 4.19; in series [8], 4.00; in series [12], 4.14. In series [9], the pKd (commonly −log10 of the Kd, conventionally taken in molar units) was not below 7.41. The half-life (commonly how long it takes for the measured level to halve) in [10] was more than 24 h. For the same compound, in series [11], the Selectivity ratio was more than 2200. Further, the Activity in series [13] is listed as 86%; in series [15] it was 99%. Further, the MIC50 in series [2] and in series [5] was not above 0.001 µg/mL each time. Further, in [14], the remaining at 2 h is more than 99%.
Consider `O[C@@](Cn1cnnn1)(c1ccc(F)cc1F)C(F)(F)c1ccc(-c2ccc(OC(F)(F)F)cc2)cn1`, for which the “Selectivity Index” value in series [4] is recorded as more than 79000. Further, in [1], the pIC50 was 4.10. For the same compound, the MIC50 in [2] and in series [5] was not above 0.001 µg/mL each time.
With `C[C@@H](c1ncncc1F)[C@](O)(Cn1ncnn1)c1ccc(F)cc1F`, the pIC50 in series [1] is 4.34. In [2], the MIC50 came to 8 µg/mL (≈ 22.8 µM).
The matching figures for `C[C@@H](c1ncncc1F)[C@](O)(Cn1ccnn1)c1ccc(F)cc1F`: 5.10 and more than 16 µg/mL.
